Published values gathered from unrelated publications.
Compare with care: the assays were run in different laboratories.
Target: Calcium/calmodulin-dependent protein kinase kinase 1 (CAMKK1, Homo sapiens, UniProt Q8N5S9)

| effect on | action | method | tested at | measurement | value | Structure (SMILES) |
| --- | --- | --- | --- | --- | --- | --- |
| thermal stability | – | DSF | 10 µM | ΔTm | 0.7 °C | Cn1c2c(Cl)c(Cl)ccc2c2cc(N)[nH]c(=O)c21 |
| enzyme activity | inhibitor | – | 5 µM | remaining activity | 130% | O=C(Nc1cnn(-c2csc(C(=O)NC3COC3)c2)c1)Nc1ccccc1Cl |
| cell-free assay | – | – | 0.5 µM | remaining signal | 90.2% | O=C1NC(=O)c2cc(Nc3ccc(F)cc3)c(Nc3ccc(F)cc3)cc21 |
| cell-free assay | – | competition with immobilised ligand | 1 µM | remaining binding | 86% | CCCOc1ccc([C@H]2[C@H](C(=O)O)[C@@H](c3ccc4c(c3)OCO4)CN2CC(=O)Nc2c(CC)cccc2CC)cc1 |
| cell-free assay | – | – | 0.5 µM | remaining signal | 84.8% | COc1cc(Nc2c(C#N)cnc3cc(OCCCN4CCN(C)CC4)c(OC)cc23)c(Cl)cc1Cl |
| cell-free assay | – | competition with immobilised ligand | 1 µM | remaining binding | 100% | COc1ccc2c(c1)O[C@H](c1ccc(OC)c(OC)c1)C[C@@H]2NC(=O)C1(c2ccc3c(c2)OC(F)(F)O3)CC1 |
| enzyme activity | inhibitor | radiometric | 1 µM | remaining activity | 88% | CC(C)(C)c1nc2c(s1)c1nc(N)ncc1c1ccc(NS(=O)(=O)c3c(F)cccc3F)c(F)c12 |
| binding | – | competition with immobilised ligand | 1 µM | remaining binding | 100% | Cc1nc(N2CC[C@@H](O)C2)ncc1-c1cc(C(F)(F)F)cc2[nH]ncc12 |
| thermal stability | – | DSF | 10 µM | ΔTm | -0.1 °C | Cn1c2c(c3ccc(Cl)c(Cl)c31)C(C#N)C1(CCN(C(=O)OC(C)(C)C)CC1)NC2=O (racemic) |
| enzyme activity | inhibitor | – | 1 µM | inhibition | 46% | CN(c1ncccc1CNc1nc(Nc2ccc3c(c2)CC(=O)N3)ncc1C(F)(F)F)S(C)(=O)=O |
| enzyme activity | inhibitor | – | 1 µM | remaining activity | 91.8% | CC(C)(O)[C@H]1CC[C@H](Nc2ccc3ncc(-c4cccc(C(F)(F)F)c4)n3n2)CC1 |
| thermal stability | – | DSF | 10 µM | ΔTm | 0.5 °C | Cn1c2c(Cl)c(Cl)ccc2c2cn[nH]c(=O)c21 |
| cell-free assay | – | competition with immobilised ligand | 1 µM | remaining binding | 90% | CN(c1ccnc(CNc2nc(Nc3ccc4c(c3)CC(=O)N4)ncc2C(F)(F)F)n1)S(C)(=O)=O |
| enzyme activity | inhibitor | – | 23.5 nM | remaining activity | 85% | Cc1ccc(C(=O)Nc2ccc(CN3CCN(C)CC3)c(C(F)(F)F)c2)cc1C#Cc1cnc2cccnn12 |
| cell-free assay | – | competition with immobilised ligand | 1 µM | remaining binding | 97% | Cc1c(NC(=O)c2cc(C(N)=O)nc3cc(F)ccc23)c(C(F)(F)F)nn1Cc1ccc(C#N)cc1 |
| cell-free assay | – | – | 0.5 µM | remaining signal | 123% | Oc1ccc(-c2nc(-c3ccncc3)c(-c3ccc(F)cc3)[nH]2)cc1 |
| cell-free assay | – | competition with immobilised ligand | 0.1 µM | remaining binding | 100% | COCCOc1nc(-c2ccc(Cl)nc2)nc2c1CN(C(=O)c1ncn3ccccc13)CC2 |
| target engagement in cells | inhibitor | chemoproteomics | 20 mM | inhibition | -24.9% | COc1cccc2c(NCc3ccccc3)nc(-n3c(N)nc4ccccc43)nc12 |
